Reference: ChEMBL document CHEMBL3352233, “N-[6-(4-butanoyl-5-methyl-1H-pyrazol-1-yl)pyridazin-3-yl]-5-chloro-1-[2-(4-methylpiperazin-1-yl)-2-oxoethyl]-1H-indole-3-carboxamide (SAR216471), a novel intravenous and oral, reversible, and directly acting P2Y12 antagonist” (J Med Chem, 2014)

Tests used:
[1] = Permeability across human Caco2 cells; assay type: ADME, cell-based; conditions: for Papp: Caco-2, read-out: permeability; for permeability: Caco-2
Outline: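 Permeation is measured across a Caco2 cell monolayer and reported in 10⁻⁷ cm·s⁻¹.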

[2] = (§1) Metabolic stability in rat liver microsomes assessed as compound metabolism after 20 mins incubation in presence of 1 mM NADPH; assay type: ADME; conditions: liver microsomes, read-out: Drug metabolism
Outline: (§2)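 Hepatic microsomal fractions are incubated with compound for 20 min with 1 mM NADPH. Result is reported as % metabolized, i.e. 100 minus % unchanged compound.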

P2Y purinoceptor 12 = P2Y purinoceptor 12 (Homo sapiens, UniProt Q9H244); experiment: Displacement of [33P]2MeS-ADP from P2Y12 receptor (unknown origin) transfected in CHO cells after 30 mins by scintillation counting analysis; assay type: cell-based
Sequence of P2Y purinoceptor 12 (Q9H244 whole entry): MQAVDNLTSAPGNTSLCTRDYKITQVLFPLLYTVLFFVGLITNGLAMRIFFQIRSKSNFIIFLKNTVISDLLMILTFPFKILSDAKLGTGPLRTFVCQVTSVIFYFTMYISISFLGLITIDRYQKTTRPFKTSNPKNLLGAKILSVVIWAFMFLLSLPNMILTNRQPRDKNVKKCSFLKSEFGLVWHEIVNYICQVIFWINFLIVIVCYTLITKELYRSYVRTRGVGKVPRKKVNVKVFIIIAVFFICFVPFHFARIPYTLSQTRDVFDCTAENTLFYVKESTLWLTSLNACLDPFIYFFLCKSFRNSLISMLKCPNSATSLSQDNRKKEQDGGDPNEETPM
Outline: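 P2Y12-expressing CHO cells (35 × 10³/sample) in PBS with 1 mM EDTA and 0.2% BSA are exposed to compound for 30 min. [³³P]2-MeS-ADP (0.16 nM) is then added for 15 min at 20 °C, in triplicate. Filtration separates free from bound ligand, followed by scintillation counting. Nonspecific binding uses 1 mM unlabeled ADP. IC50 comes from a four-parameter logistic fit with asymptotes fixed at 0 and 100. n = 2.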

[3] = (§3) Metabolic stability in human liver microsomes assessed as compound metabolism after 20 mins incubation in presence of 1 mM NADPH; assay type: ADME; conditions: liver microsomes, read-out: Drug metabolism; outline: as §2
[4] = Solubility in water at final pH; assay type: physicochemical
Rattus norvegicus [5] = experiment: Ex vivo inhibition of platelet aggregation in Sprague-Dawley rat at 10 mg/kg, po after 6 hrs; assay type: functional; conditions: for inhibition in vivo at 10 mg/kg: Rattus norvegicus, Sprague-Dawley, po, 6 h; for inhibition (INH): 10 mg/kg
Outline: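 Time-course study in Sprague−Dawley rats after a 10 mg/kg oral dose in glucose/Cremophor/glycofurol vehicle. Aortic citrated blood is sampled at intervals over the hours after dosing. PRP is prepared at 300g for 5 min. ADP-induced aggregation is measured as the 6-min absorbance AUC and reported as % inhibition.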

Rattus norvegicus [6] = experiment: Ex vivo inhibition of platelet aggregation in Sprague-Dawley rat at 10 mg/kg, po after 2 hrs; assay type: functional; conditions: for inhibition in vivo at 10 mg/kg: Rattus norvegicus, Sprague-Dawley, po, 2 h; for inhibition (INH): 10 mg/kg
Outline: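 Male Sprague−Dawley rats (250−300 g), 6 per batch, are dosed by stomach tube at 10 mL/kg of a 1 mg/mL solution in 5% glucose water containing 5% Cremophor and 3% glycofurol. At 2 h, aortic blood is drawn into 3.8% citrate (1:9) under pentobarbital. PRP is prepared at 300g for 5 min. ADP aggregation is read as the 6-min absorbance AUC and expressed as % inhibition.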

Rattus norvegicus [7] = experiment: Ex vivo inhibition of platelet aggregation in Sprague-Dawley rat at 1 mg/kg, iv after 30 mins; assay type: functional; conditions: 0.5 h
Outline: (§4)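 Male Sprague−Dawley rats (250−300 g) receive compound iv. At 30 min, under pentobarbital anesthesia, blood is taken from the abdominal aorta into 3.8% citrate (1:9). PRP is prepared at 300g for 5 min. ADP-induced aggregation is measured, using the area under the absorbance curve over 6 min, and expressed as % inhibition.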

Rattus norvegicus [8] = experiment: Ex vivo inhibition of platelet aggregation in Sprague-Dawley rat at 3 mg/kg, iv after 30 mins; assay type: functional; conditions: 0.5 h; outline: as §4
Rattus norvegicus [9] = experiment: Ex vivo inhibition of platelet aggregation in Sprague-Dawley rat at 10 mg/kg, iv after 30 mins; assay type: functional; conditions: 0.5 h; outline: as §4
Liver microsome [10] = experiment: as §1; assay type: ADME; conditions: microsomes, 20 min; outline: as §2
Liver microsome [11] = experiment: as §3; assay type: ADME; conditions: microsomes, 20 min; outline: as §2
[12] = Solubility in water at pH 4.9; assay type: physicochemical
[13] = Metabolic stability in mouse liver microsomes assessed as compound metabolism after 20 mins incubation in presence of 1 mM NADPH; assay type: ADME; conditions: read-out: Drug metabolism
Outline: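 Compound incubated with mouse hepatic microsomal fractions for 20 min with 1 mM NADPH. Read-out is % metabolism, meaning 100 minus % unchanged compound.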

Hepatocyte [14] = experiment: Intrinsic metabolic clearance in human hepatocytes measured per 10^6 cells after 24 hrs; assay type: ADME, cell-based
Outline: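 Human hepatocytes incubated with compound for 24 h to measure in vitro metabolism. Clearance reported in mL·h⁻¹·(10⁶ hepatocytes)⁻¹.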

Hepatocyte [15] = experiment: Intrinsic metabolic clearance in human hepatocytes measured assessed as CYP3A4 contribution per 10^6 cells after 24 hrs; assay type: ADME, cell-based
[16] = Plasma concentration in conscious telemetered mongrel dog at 100 mg/kg, po after 4 hrs; assay type: ADME, organism-based, Canis lupus familiaris; design: dose 100 mg/kg, route oral
Rattus norvegicus [17] = experiment: Ratio of AUC (0 to 24 hrs) in rat dosed as 7 day repeated administration to AUC (0 to 24 hrs) in rat administered as single dose; conditions: in vivo
Rattus norvegicus [18] = experiment: Ex vivo inhibition of platelet aggregation in po dosed Sprague-Dawley rat after 2 hrs; assay type: functional
Outline: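 Oral gavage in male Sprague−Dawley rats (250−300 g, 6 per batch), vehicle 5% glucose water with 5% Cremophor and 3% glycofurol. Blood is collected 2 h after dosing from the abdominal aorta into 3.8% citrate under pentobarbital. PRP is prepared at 300g for 5 min. ADP-induced aggregation is quantified as the 6-min absorbance AUC, given as % inhibition.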

Rattus norvegicus [19] = experiment: Toxicity in rat assessed as damaged organ at 100 mg/kg, po after 7 days; assay type: organism-based; design: dose 100 mg/kg, route oral; conditions: in vivo, 168 h
Outline: (§5)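 Rats are dosed daily for 7 days, orally (30 and 100 mg/kg) or iv (3 and 10 mg/kg). Target organs are examined for damage. Plasma AUC(0−24) is compared between day 1 and day 7.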

Rattus norvegicus [20] = experiment: Toxicity in rat assessed as damaged organ at 30 mg/kg, po after 7 days; assay type: organism-based; design: dose 30 mg/kg, route oral; conditions: in vivo, 168 h; outline: as §5
Rattus norvegicus [21] = experiment: Ex vivo inhibition of platelet aggregation in Sprague-Dawley rat at 30 mg/kg, po after 2 hrs
Rattus norvegicus [22] = experiment: Toxicity in rat assessed as damaged organ at 3 mg/kg, iv after 7 days; assay type: organism-based; design: dose 3 mg/kg, route intravenous; conditions: in vivo, 168 h; outline: as §5
Canis familiaris [23] = experiment: Toxicity in conscious telemetered mongrel dog assessed as electrocardiographic effect at 100 mg/kg, po after 24 hrs; assay type: organism-based, Canis lupus familiaris; design: dose 100 mg/kg, route oral; conditions: in vivo
Rattus norvegicus [24] = experiment: Ex vivo inhibition of platelet aggregation in Sprague-Dawley rat at 0.1 mg/kg, iv after 5 mins
Rattus norvegicus [25] = experiment: Ex vivo inhibition of platelet aggregation in Sprague-Dawley rat at 0.3 mg/kg, iv after 5 mins
Rattus norvegicus [26] = experiment: Toxicity in rat assessed as damaged organ at 10 mg/kg, iv after 7 days; assay type: organism-based; design: dose 10 mg/kg, route intravenous; conditions: in vivo, 168 h; outline: as §5
Canis familiaris [27] = experiment: Toxicity in conscious telemetered mongrel dog assessed as body temperature at 100 mg/kg, po after 24 hrs; assay type: organism-based, Canis lupus familiaris; design: dose 100 mg/kg, route oral; conditions: in vivo
Canis familiaris [28] = experiment: Toxicity in conscious telemetered mongrel dog assessed as hemodynamic effect at 100 mg/kg, po after 24 hrs; assay type: organism-based, Canis lupus familiaris; design: dose 100 mg/kg, route oral; conditions: in vivo

Row | SMILES | Papp [1] | metabolised at 20 min [2] | IC50 (P2Y purinoceptor 12) | metabolised at 20 min [3] | Drug metabolism (Liver microsome [10]) | metabolised at 20 min [13] | CLH (Hepatocyte [14]) | Activity (Hepatocyte [15]) | also measured
1 | CCCC(=O)c1cnn(-c2ccc(NC(=O)c3cn(CC(=O)N(C)C)c4cc(C)c(C)cc34)cc2)c1C | 18.6 ×10⁻⁶ cm/s | 64% | 0.031 µM | 59% |  |  |  |  | solubility [4]: < 10 µg/mL
2 | CCCC(=O)c1cnn(-c2ccc(NC(=O)c3cn(CC(=O)N4CCN(C)CC4)c4ccc(Cl)cc34)cc2)c1C | 1.6 ×10⁻⁶ cm/s | 14% | 0.027 µM | 36% |  |  |  |  | inhibition in vivo at 10 mg/kg (Rattus norvegicus [5]): 51%; inhibition in vivo at 10 mg/kg (Rattus norvegicus [6]): 50%; inhibition in vivo at 1 mg/kg (Rattus norvegicus [7]): 53%; inhibition in vivo at 3 mg/kg (Rattus norvegicus [8]): 70%; inhibition in vivo at 10 mg/kg (Rattus norvegicus [9]): 86%
3 | CCCC(=O)c1cnn(-c2ccc(NC(=O)c3cn(CC(=O)N4CCN5CCN(C)C(=O)C5C4)c4ccc(Cl)cc34)cc2)c1C (racemic) | 3.6 ×10⁻⁶ cm/s |  | 0.008 µM | 50% | 40% |  |  |  | inhibition (INH) (Rattus norvegicus [5]): 39%; inhibition (INH) (Rattus norvegicus [6]): 80%
4 | CCCC(=O)c1cnn(-c2ccc(NC(=O)c3cn(CC(=O)N4CCN5CCN(C)C(=O)C5C4)c4ccc(Cl)cc34)cc2)c1C (single isomer, unassigned; 103) |  |  | 0.007 µM |  | 23% |  |  |  | permeability [1]: 32 ×10⁻⁷ cm/s; inhibition (INH) (Rattus norvegicus [6]): 46%; Drug metabolism (Liver microsome [11]): 52%
5 | CCCC(=O)c1cnn(-c2ccc(NC(=O)c3cn(CC(=O)N4CCN(C)CC4)c4ccc(C)cc34)cc2)c1C.Cl | 4 ×10⁻⁶ cm/s | 41% | 0.031 µM | 39% |  |  |  |  | inhibition in vivo at 10 mg/kg (Rattus norvegicus [6]): 33%; solubility [12]: 760 µg/mL
6 | CCCC(=O)c1cnn([C@H]2CC[C@H](NC(=O)c3cn(CC(=O)N4CCN(C)CC4)c4ccc(Cl)cc34)CC2)c1C | 0.1 ×10⁻⁶ cm/s | 32% | 0.04 µM | 73% |  | 11% | 0.171 mL/h | 64% | 
7 | CCCC(=O)c1cnn(-c2ccc(NC(=O)c3cn(CC(=O)N4CCN(C)CC4)c4ccc(Cl)cc34)nn2)c1C | 0.8 ×10⁻⁶ cm/s | 11% | 0.017 µM | 29% |  | 4% | 0.085 mL/h | 43% | concentration at 4 h [16]: 4.2 µM; inhibition in vivo at 10 mg/kg (Rattus norvegicus [5]): 74%; Ratio (Rattus norvegicus [17]): 1.3; ED50 (Rattus norvegicus [18]): 2.75 mg/kg; inhibition (Rattus norvegicus [18]): Dose-dependent effect; Activity (Rattus norvegicus [19]): Non-toxic; Activity (Rattus norvegicus [20]): Non-toxic; inhibition in vivo at 1 mg/kg (Rattus norvegicus [7]): 75%; inhibition in vivo at 30 mg/kg (Rattus norvegicus [21]): 85%; Activity (Rattus norvegicus [22]): Non-toxic; inhibition in vivo at 3 mg/kg (Rattus norvegicus [8]): 86%; Activity (Canis familiaris [23]): Non-toxic; inhibition in vivo at 0.1 mg/kg (Rattus norvegicus [24]): 37%; inhibition in vivo at 10 mg/kg (Rattus norvegicus [9]): 92%; inhibition in vivo at 0.3 mg/kg (Rattus norvegicus [25]): 63%; Activity (Rattus norvegicus [26]): Non-toxic; Activity (Canis familiaris [27]): Non-toxic; Activity (Canis familiaris [28]): Non-toxic
8 | CCCC(=O)c1cnn(-c2ccc(NC(=O)c3cn(CC(=O)N4CCN5CCN(C)C(=O)C5C4)c4ccc(Cl)cc34)cc2)c1C (single isomer, unassigned; 104) |  |  | 0.012 µM |  | 7% |  |  |  | inhibition (INH) (Rattus norvegicus [5]): 61%; permeability [1]: 28 ×10⁻⁷ cm/s; Drug metabolism (Liver microsome [11]): 47%
9 | CCCC(=O)c1cnn(-c2ccc(NC(=O)c3cn(CC(=O)N4CCN(C)CC4)c4ccc(Cl)cc34)c(C#N)c2)c1C | 3.3 ×10⁻⁶ cm/s | 18% | 0.048 µM | 61% |  | 8% | 0.143 mL/h | 67% | 
10 | CCCC(=O)c1cnn(C2CCN(NC(=O)c3cn(CC(=O)N4CCN(C)CC4)c4ccc(Cl)cc34)CC2)c1C | 0.1 ×10⁻⁶ cm/s | 13% | 0.007 µM | 59% |  | 3% | 0.05 mL/h | 35% | ED50 (Rattus norvegicus [18]): 0.95 mg/kg; inhibition (Rattus norvegicus [18]): Dose-dependent effect
